For orientation: MIC means the smallest concentration in the dilution series that meets the test's criterion for growth inhibition.

Here are results for seven compounds from ChEMBL document CHEMBL2331482, “Synthesis of some new 2-(3-pyridyl)-4,5-disubstituted thiazoles as potent antimicrobial agents” (2013).

Holding throughout (format): functional
The subject of one test is Bacillus subtilis. Kind of test: Antibacterial activity against Bacillus subtilis RCMB 010063 assessed as growth inhibition after 24 hrs by twofold serial dilution method. To be noted: RCMB 010063, 24 h. Summed up: (§1)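 Broth microdilution in Müller–Hinton broth, 96-well plates. Only compounds giving disc-diffusion zones >10 mm were tested. DMF stocks (1000 µg/mL) were diluted twofold to a final 500–0.007 µg/mL, with about 10^6 CFU/mL bacteria. Sealed plates ran 24 h at 37 °C in a humid chamber. MIC was the lowest concentration with no visible turbidity. DMF and uninoculated-medium controls were included.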

In a further test the test system is Neisseria gonorrhoeae. The test can be described thus: Antibacterial activity against Neisseria gonorrhoeae RCMB 010076 assessed as growth inhibition after 24 hrs by twofold serial dilution method. In a few lines:
as §1

In another test the test system is Candida albicans. The test can be described thus: Antifungal activity against Candida albicans RCMB 05035 assessed as growth inhibition after 48 hrs by twofold serial dilution method. Summed up:
(§2)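 Fungi were tested by microdilution in Sabouraud liquid medium. Only compounds with disc-diffusion zones >10 mm went on to this test. DMF stocks (1000 µg/mL) were serially diluted twofold to 500–0.007 µg/mL. Sealed plates were held 48 h at 25 °C in a humid chamber. MIC was the lowest concentration without visible turbidity. DMF and uninoculated-medium controls ran in parallel.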

In the next test the test system is Geotrichum candidum. Kind of test: Antifungal activity against Geotricum candidum RCMB 05096 assessed as growth inhibition after 48 hrs by twofold serial dilution method. Particulars: RCMB 05096, 48 h. In a few lines: as §2
Another test deals with Klebsiella pneumoniae. Kind of test: Antibacterial activity against Klebsiella pneumoniae RCMB 010093 assessed as growth inhibition after 24 hrs by twofold serial dilution method. In a few lines:
as §1

The next test deals with Pseudomonas aeruginosa. Kind of test: Antibacterial activity against Pseudomonas aeruginosa RCMB 010043 assessed as growth inhibition after 24 hrs by twofold serial dilution method. Summed up:
as §1

In a further test the test system is Streptococcus pyogenes. The test can be described thus: Antibacterial activity against Streptococcus pyogenes RCMB 010015 assessed as growth inhibition after 24 hrs by twofold serial dilution method. Summed up: as §1
A further test deals with Shigella flexneri. The test can be described thus: Antibacterial activity against Shigella flexneri RCMB 0100542 assessed as growth inhibition after 24 hrs by twofold serial dilution method. Summed up:
as §1

The subject of a further test is Proteus vulgaris. The test can be described thus: Antibacterial activity against Proteus vulgaris RCMB 010085 assessed as growth inhibition after 24 hrs by twofold serial dilution method. Summed up:
as §1

Another test relates to Enterococcus faecalis. Kind of test: Antibacterial activity against Enterococcus faecalis RCMB 010068 assessed as growth inhibition after 24 hrs by twofold serial dilution method. To be noted: RCMB 010068, 24 h. In a few lines:
as §1

In another test the test system is Aspergillus fumigatus. Kind of test: Antifungal activity against Aspergillus fumigatus RCMB 02564 assessed as growth inhibition after 48 hrs by twofold serial dilution method. Particulars: RCMB 02564, 48 h. Summed up:
as §2

Another test concerns Talaromyces marneffei. Kind of test: Antifungal activity against Penicillium marneffei RCMB 01267 assessed as growth inhibition after 48 hrs by twofold serial dilution method. Particulars: RCMB 01267, 48 h. Summed up:
as §2

The next test concerns Aspergillus clavatus. The test can be described thus: Antifungal activity against Aspergillus clavatus RCMB 02593 assessed as growth inhibition after 48 hrs by twofold serial dilution method. Particulars: RCMB 02593, 48 h. Summed up:
as §2

Another test has as its system Staphylococcus aureus. The test can be described thus: Antibacterial activity against Staphylococcus aureus RCMB 010027 assessed as growth inhibition after 24 hrs by twofold serial dilution method. Particulars: RCMB 010027, 24 h. Summed up:
as §1

Test [1] has as its system Staphylococcus epidermidis. The test can be described thus: Antibacterial activity against Staphylococcus epidermidis RCMB 010024 assessed as growth inhibition after 24 hrs by twofold serial dilution method. To be noted: RCMB 010024, 24 h. Summed up:
as §1

Values after ≈ are worked out from the molar mass of the structure shown. Active and inactive are the calls of the source.

On to `Cc1nc(-c2cccnc2)sc1C1=NNC(c2ccc(Cl)cc2)C1` (stereo not given), for which the minimal inhibitory concentration (MIC) in the test with Bacillus subtilis was 62.5 µg/mL (≈ 176 µM); in the test with Geotrichum candidum, 125 µg/mL (≈ 352 µM); in the test with Enterococcus faecalis, 125 µg/mL (≈ 352 µM); with Aspergillus fumigatus, 125 µg/mL (≈ 352 µM); with Talaromyces marneffei, 250 µg/mL (≈ 704 µM); in the test on Aspergillus clavatus it was 125 µg/mL (≈ 352 µM). Also, the values for the MIC (in the test on Staphylococcus aureus; in [1]) were 125 µg/mL (≈ 352 µM) and 62.5 µg/mL (≈ 176 µM), respectively. Also, the MIC entry in the test on Neisseria gonorrhoeae, in the test with Candida albicans, with Klebsiella pneumoniae, with Pseudomonas aeruginosa, in the test on Streptococcus pyogenes and in the test with Shigella flexneri was “inactive” each time. In addition, the MIC result with Proteus vulgaris was “inactive”.

Consider `Cc1nc(-c2cccnc2)sc1C1=NNC(c2ccccc2)C1` (stereo not given), for which the MIC in the test on Bacillus subtilis was 62.5 µg/mL (≈ 195 µM); in the test with Geotrichum candidum it was 62.5 µg/mL (≈ 195 µM); with Enterococcus faecalis, 125 µg/mL (≈ 390 µM); in the test with Aspergillus fumigatus, 125 µg/mL (≈ 390 µM); in the test on Talaromyces marneffei it was 250 µg/mL (≈ 780 µM); in the test on Aspergillus clavatus it was 62.5 µg/mL (≈ 195 µM). Further, the minimal inhibitory concentration (MIC) in the test with Staphylococcus aureus was found to be 125 µg/mL (≈ 390 µM); in test [1] it was 62.5 µg/mL (≈ 195 µM). Besides, the MIC entry in the test with Neisseria gonorrhoeae, in the test with Candida albicans, in the test on Klebsiella pneumoniae, with Pseudomonas aeruginosa, with Streptococcus pyogenes and in the test with Shigella flexneri was “inactive” each time. In addition, the MIC entry in the test on Proteus vulgaris is “inactive”.

On to GENTAMICIN, for which the MIC was 7.81 µg/mL in the test with Neisseria gonorrhoeae; 0.24 µg/mL in the test with Klebsiella pneumoniae; 31.2 µg/mL in the test with Pseudomonas aeruginosa; 0.48 µg/mL with Shigella flexneri; 1.95 µg/mL with Proteus vulgaris.

Take `C[C@@H]1[C@H](O)[C@@H](C)/C=C/C=C/C=C/C=C/C=C/C=C/C=C/[C@H](O[C@@H]2O[C@H](C)[C@@H](O)[C@H](N)[C@@H]2O)C[C@@H]2O[C@](O)(C[C@@H](O)C[C@@H](O)[C@H](O)CC[C@@H](O)C[C@@H](O)CC(=O)O[C@H]1C)C[C@H](O)[C@H]2C(=O)O` [AMPHOTERICIN B]: the minimum inhibitory concentration (MIC) with Candida albicans (RCMB 05035, 48 h) was found to be 0.24 µg/mL (≈ 0.26 µM); in the test on Geotrichum candidum, 0.48 µg/mL (≈ 0.519 µM); in the test on Aspergillus fumigatus, 0.97 µg/mL (≈ 1.05 µM); with Talaromyces marneffei it was 1.95 µg/mL (≈ 2.11 µM); with Aspergillus clavatus, 1.95 µg/mL (≈ 2.11 µM).

Turning to `O=c1oc2ccccc2cc1-c1csc(-c2cccnc2)n1`, the MIC in the test with Bacillus subtilis stood at 3.9 µg/mL (≈ 12.7 µM); in the test with Neisseria gonorrhoeae (RCMB 010076, 24 h), 62.5 µg/mL (≈ 204 µM); with Candida albicans (RCMB 05035, 48 h) it was 125 µg/mL (≈ 408 µM); with Geotrichum candidum, 15.6 µg/mL (≈ 51 µM); with Klebsiella pneumoniae (RCMB 010093, 24 h), 7.81 µg/mL (≈ 25.5 µM); in the test on Pseudomonas aeruginosa (RCMB 010043, 24 h), 62.5 µg/mL (≈ 204 µM). For the same compound, the MIC in the test on Streptococcus pyogenes (RCMB 010015, 24 h) amounted to 7.81 µg/mL (≈ 25.5 µM); in the test with Shigella flexneri (RCMB 0100542, 24 h), 1.95 µg/mL (≈ 6.37 µM); with Proteus vulgaris (RCMB 010085, 24 h), 15.6 µg/mL (≈ 51 µM); with Enterococcus faecalis, 62.5 µg/mL (≈ 204 µM); with Aspergillus fumigatus it was 15.6 µg/mL (≈ 51 µM); with Talaromyces marneffei it was 31.2 µg/mL (≈ 102 µM). Besides, the MIC came to 15.6 µg/mL (≈ 51 µM) in the test on Aspergillus clavatus, 7.81 µg/mL (≈ 25.5 µM) in the test on Staphylococcus aureus and 3.9 µg/mL (≈ 12.7 µM) in [1].

`Cc1csc(-c2cccnc2)n1`: the MIC in the test on Bacillus subtilis was 1.95 µg/mL (≈ 11.1 µM); in the test on Neisseria gonorrhoeae (RCMB 010076, 24 h), 62.5 µg/mL (≈ 355 µM); in the test on Candida albicans (RCMB 05035, 48 h), 31.2 µg/mL (≈ 177 µM); in the test on Geotrichum candidum it was 1.95 µg/mL (≈ 11.1 µM); with Klebsiella pneumoniae (RCMB 010093, 24 h), 1.95 µg/mL (≈ 11.1 µM); in the test with Pseudomonas aeruginosa (RCMB 010043, 24 h), 125 µg/mL (≈ 709 µM). Moreover, the MIC in the test with Streptococcus pyogenes (RCMB 010015, 24 h) was 15.6 µg/mL (≈ 88.7 µM); in the test on Shigella flexneri (RCMB 0100542, 24 h), 3.9 µg/mL (≈ 22.1 µM); in the test on Proteus vulgaris (RCMB 010085, 24 h) it was 3.9 µg/mL (≈ 22.1 µM); in the test with Enterococcus faecalis, 31.2 µg/mL (≈ 177 µM); with Aspergillus fumigatus, 7.81 µg/mL (≈ 44.3 µM); in the test on Talaromyces marneffei, 3.9 µg/mL (≈ 22.1 µM). In addition, the MIC is 15.6 µg/mL (≈ 88.7 µM) in the test with Aspergillus clavatus, 0.97 µg/mL (≈ 5.5 µM) in the test with Staphylococcus aureus and 0.97 µg/mL (≈ 5.5 µM) in [1].

`COc1ccc(C2CC(c3sc(-c4cccnc4)nc3C)=NN2)cc1` (stereo not given): the MIC was 15.6 µg/mL (≈ 44.6 µM) with Bacillus subtilis; 500 µg/mL (≈ 1430 µM) in the test with Neisseria gonorrhoeae (RCMB 010076, 24 h); 250 µg/mL (≈ 713 µM) with Candida albicans (RCMB 05035, 48 h); 31.2 µg/mL (≈ 89.2 µM) in the test on Geotrichum candidum; 62.5 µg/mL (≈ 178 µM) with Klebsiella pneumoniae (RCMB 010093, 24 h); 62.5 µg/mL (≈ 178 µM) in the test on Shigella flexneri (RCMB 0100542, 24 h). Also, the MIC with Proteus vulgaris (RCMB 010085, 24 h) turned out to be 31.2 µg/mL (≈ 89.2 µM); in the test with Enterococcus faecalis, 250 µg/mL (≈ 713 µM); in the test on Aspergillus fumigatus, 31.2 µg/mL (≈ 89.2 µM); with Talaromyces marneffei, 62.5 µg/mL (≈ 178 µM); in the test on Aspergillus clavatus, 62.5 µg/mL (≈ 178 µM); in the test on Staphylococcus aureus, 15.6 µg/mL (≈ 44.6 µM). In addition, in test [1], the MIC worked out at 15.6 µg/mL (≈ 44.6 µM). Besides, the MIC entry in the test on Pseudomonas aeruginosa and in the test with Streptococcus pyogenes was “inactive” throughout.
